Reference: ChEMBL document CHEMBL2146436, “Synthesis and pharmacological investigation of azaphthalazinone human histamine H(1) receptor antagonists” (Bioorg Med Chem, 2012)

Legend:
Histamine H3 receptor = Histamine H3 receptor (Homo sapiens, UniProt Q9Y5N1); assay: Antagonist activity at human H3 receptor expressed in CHO cells assessed as inhibition of histamine-induced GTPgamma[S] binding by scintillation proximity assay; assay type: functional, cell-based
[1] = Lipophilicity, log D of compound at pH 7.4; assay type: physicochemical; conditions: buffer
[2] = molecular target: T1, Alpha-1A adrenergic receptor (Homo sapiens, UniProt P35348); assay: Antagonist activity at human adrenergic alpha1A receptor expressed in rat fibroblasts by plate-based calcium imaging; assay type: functional
T1 sequence (P35348 whole entry): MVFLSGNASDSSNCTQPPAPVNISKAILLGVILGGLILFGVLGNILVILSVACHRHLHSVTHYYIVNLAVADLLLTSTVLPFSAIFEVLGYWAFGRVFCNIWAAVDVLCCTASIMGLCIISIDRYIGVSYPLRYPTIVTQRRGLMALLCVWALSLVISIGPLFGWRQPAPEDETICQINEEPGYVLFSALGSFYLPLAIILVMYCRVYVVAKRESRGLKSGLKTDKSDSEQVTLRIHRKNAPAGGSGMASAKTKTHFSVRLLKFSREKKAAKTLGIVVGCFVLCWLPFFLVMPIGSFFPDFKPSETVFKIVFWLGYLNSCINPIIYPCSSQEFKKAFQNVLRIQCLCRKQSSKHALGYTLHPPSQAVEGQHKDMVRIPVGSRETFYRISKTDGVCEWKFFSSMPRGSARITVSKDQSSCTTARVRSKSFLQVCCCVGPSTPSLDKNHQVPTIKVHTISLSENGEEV

Histamine H1 receptor [3] = molecular target: T2, Histamine H1 receptor (Homo sapiens, UniProt P35367); assay: Antagonist activity at human H1 receptor expressed in CHO cells assessed as inhibition of calcium mobilization by FLIPR assay; assay type: functional, cell-based
How it was run: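 Intact CHO cells expressing recombinant human H1 receptor were loaded with Fluo-4AM. Inhibition of agonist-induced calcium mobilisation was read in a plate-based FLIPR instrument and expressed as pKi, with the number of determinations given.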

[4] = molecular target: T3, Alpha-1B adrenergic receptor (Homo sapiens, UniProt P35368); assay: Antagonist activity at human adrenergic alpha1B receptor expressed in rat fibroblasts by plate-based calcium imaging; assay type: functional
T3 sequence (P35368 whole entry): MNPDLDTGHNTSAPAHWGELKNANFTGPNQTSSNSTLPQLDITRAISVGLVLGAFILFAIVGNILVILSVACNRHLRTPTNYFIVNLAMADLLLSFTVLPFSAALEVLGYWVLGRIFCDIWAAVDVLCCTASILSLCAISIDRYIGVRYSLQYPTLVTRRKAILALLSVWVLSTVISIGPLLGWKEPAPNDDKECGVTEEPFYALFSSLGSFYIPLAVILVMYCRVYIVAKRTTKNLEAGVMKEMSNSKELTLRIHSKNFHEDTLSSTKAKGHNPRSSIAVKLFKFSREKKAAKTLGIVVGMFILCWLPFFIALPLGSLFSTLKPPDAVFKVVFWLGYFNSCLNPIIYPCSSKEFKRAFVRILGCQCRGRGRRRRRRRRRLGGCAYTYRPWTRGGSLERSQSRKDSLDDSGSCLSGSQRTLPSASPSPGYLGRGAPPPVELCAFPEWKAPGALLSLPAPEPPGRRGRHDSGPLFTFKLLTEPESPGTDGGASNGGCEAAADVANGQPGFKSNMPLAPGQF
How it was run: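 Plate-based calcium imaging in intact Rat1 fibroblast cells expressing the α1B adrenoceptor. Antagonist affinity is expressed as pKi, with the number of determinations given.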

Histamine H1 receptor [5] = molecular target: T2, Histamine H1 receptor; assay: Antagonist activity against human CHO cells H1 receptor at 100 nM after 30 mins by FLIPR assay; assay type: functional, cell-based; conditions: read-out: pA2 (converted)
How it was run: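 Modified lower-throughput FLIPR assay in CHO cells expressing recombinant human H1. Histamine concentration–response curves were run without antagonist and with a single 100 nM antagonist concentration after 30 min incubation. EC50 values came from a four-parameter logistic fit. pA2 = log(DR−1) − log[B], where DR is the ratio of the EC50 with antagonist to the control EC50. Values are mean ± SEM, with SD given when n<3.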

[6] = molecular target: Voltage-gated inwardly rectifying potassium channel KCNH2 (Homo sapiens, UniProt Q12809); assay: Displacement of [3H]dofetilide from human ERG
CHO [7] = assay: Selectivity ratio of pKi for human H3 receptor expressed in CHO cells to pKi for human adrenergic alpha1A receptor expressed in rat fibroblast; assay type: cell-based
How it was run: (§1)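 Ratio of two pKi values. The H3 pKi comes from membranes of CHO cells transfected with cloned human H3, read as reduction of histamine-stimulated GTPγS binding by scintillation proximity detection. The α1A or α1B pKi comes from intact Rat1 fibroblast cells expressing that receptor, read by plate-based calcium imaging.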

CHO [8] = assay: Selectivity ratio of pKi for human H3 receptor expressed in CHO cells to pKi for human H1 receptor expressed in CHO cells; assay type: cell-based
How it was run: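 Ratio of two pKi values. The H3 pKi comes from membranes of CHO cells transfected with cloned human H3 receptor, read as reduction of histamine-stimulated GTPγS binding by scintillation proximity detection. The H1 pKi comes from intact CHO cells expressing recombinant human H1, read as inhibition of agonist-induced calcium mobilisation (Fluo-4AM dye, FLIPR plate-based imaging).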

CHO [9] = assay: Selectivity ratio of pKi for human H3 receptor expressed in CHO cells to pKi for human adrenergic alpha1B receptor expressed in rat fibroblast; assay type: cell-based; how it was run: as §1

T2 sequence (P35367 whole entry): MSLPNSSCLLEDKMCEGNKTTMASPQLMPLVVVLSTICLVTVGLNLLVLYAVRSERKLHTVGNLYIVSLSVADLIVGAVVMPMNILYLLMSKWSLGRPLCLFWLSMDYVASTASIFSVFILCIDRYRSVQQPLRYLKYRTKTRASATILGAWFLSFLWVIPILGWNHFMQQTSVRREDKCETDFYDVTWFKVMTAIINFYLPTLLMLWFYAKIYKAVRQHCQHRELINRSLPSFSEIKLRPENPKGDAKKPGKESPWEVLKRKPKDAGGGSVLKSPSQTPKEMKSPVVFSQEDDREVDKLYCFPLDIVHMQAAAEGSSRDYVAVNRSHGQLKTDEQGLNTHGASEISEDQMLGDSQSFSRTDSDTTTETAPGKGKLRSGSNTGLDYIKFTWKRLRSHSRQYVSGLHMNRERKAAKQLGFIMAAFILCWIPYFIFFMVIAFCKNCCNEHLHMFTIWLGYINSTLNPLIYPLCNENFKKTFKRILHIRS
Chain of Histamine H3 receptor (Q9Y5N1 whole entry): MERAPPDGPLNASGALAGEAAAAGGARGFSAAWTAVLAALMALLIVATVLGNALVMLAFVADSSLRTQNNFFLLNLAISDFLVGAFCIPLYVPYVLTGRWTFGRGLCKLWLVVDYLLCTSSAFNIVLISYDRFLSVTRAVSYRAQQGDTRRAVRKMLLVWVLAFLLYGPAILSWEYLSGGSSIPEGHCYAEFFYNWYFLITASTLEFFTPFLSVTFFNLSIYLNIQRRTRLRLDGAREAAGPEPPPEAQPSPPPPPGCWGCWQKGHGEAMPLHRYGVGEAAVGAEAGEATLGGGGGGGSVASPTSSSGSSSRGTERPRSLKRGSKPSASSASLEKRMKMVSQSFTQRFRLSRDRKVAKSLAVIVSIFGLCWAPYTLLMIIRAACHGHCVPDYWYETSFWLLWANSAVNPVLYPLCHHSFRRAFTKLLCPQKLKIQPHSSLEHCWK
Chain of Voltage-gated inwardly rectifying potassium channel KCNH2 (Q12809 whole entry): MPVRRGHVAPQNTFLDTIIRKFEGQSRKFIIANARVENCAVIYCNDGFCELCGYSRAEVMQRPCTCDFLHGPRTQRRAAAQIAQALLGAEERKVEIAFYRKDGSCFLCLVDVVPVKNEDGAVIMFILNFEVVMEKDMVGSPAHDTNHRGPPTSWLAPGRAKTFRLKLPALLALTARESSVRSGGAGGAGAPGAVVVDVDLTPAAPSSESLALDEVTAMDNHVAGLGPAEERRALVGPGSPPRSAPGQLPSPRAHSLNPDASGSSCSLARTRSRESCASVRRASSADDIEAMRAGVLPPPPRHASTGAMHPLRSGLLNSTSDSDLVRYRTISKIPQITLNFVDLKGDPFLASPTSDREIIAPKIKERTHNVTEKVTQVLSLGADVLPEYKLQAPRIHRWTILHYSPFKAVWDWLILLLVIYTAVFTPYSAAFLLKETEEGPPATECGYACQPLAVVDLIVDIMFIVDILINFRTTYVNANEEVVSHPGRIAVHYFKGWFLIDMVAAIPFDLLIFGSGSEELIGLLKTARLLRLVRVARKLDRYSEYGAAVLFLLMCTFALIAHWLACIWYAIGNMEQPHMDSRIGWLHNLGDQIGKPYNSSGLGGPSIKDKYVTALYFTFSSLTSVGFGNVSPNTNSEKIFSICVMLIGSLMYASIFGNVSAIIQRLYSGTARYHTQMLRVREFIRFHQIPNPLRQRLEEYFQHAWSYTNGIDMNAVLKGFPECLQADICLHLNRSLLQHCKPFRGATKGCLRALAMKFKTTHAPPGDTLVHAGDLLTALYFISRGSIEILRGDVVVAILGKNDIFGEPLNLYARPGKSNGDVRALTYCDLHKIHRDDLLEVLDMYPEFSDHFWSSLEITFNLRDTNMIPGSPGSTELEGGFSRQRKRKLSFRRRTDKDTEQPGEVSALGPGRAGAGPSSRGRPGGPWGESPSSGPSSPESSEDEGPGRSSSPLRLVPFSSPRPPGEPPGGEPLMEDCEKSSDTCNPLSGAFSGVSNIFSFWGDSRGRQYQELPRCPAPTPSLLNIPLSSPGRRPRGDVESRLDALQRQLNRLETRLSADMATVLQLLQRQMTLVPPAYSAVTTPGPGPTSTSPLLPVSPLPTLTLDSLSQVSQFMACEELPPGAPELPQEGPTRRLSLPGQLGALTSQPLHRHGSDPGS

Structure (SMILES) | Ki (Histamine H3 receptor) | logD [1] | Ki [2] | Ki (Histamine H1 receptor [3]) | Ki [4] | Kb (Histamine H1 receptor [5]) | IC50 [6] | Ratio pKi (CHO [7]) | Ratio pKi (CHO [8]) | Ratio pKi (CHO [9])
COCCN1CCC[C@@H]1Cn1nc(Cc2ccc(Cl)cc2)c2ccccc2c1=O | 398 nM | 3.3 | 20 nM | 0.513 nM | 12.6 nM | – | – | – | – | –
COCCN1CCC[C@@H]1Cn1nc(Cc2ccc(Cl)cc2)c2cnccc2c1=O | – | 2.7 | – | 0.251 nM | 10 nM | 0.251 nM | – | – | – | –
COCCN1CCC[C@@H]1Cn1nc(Cc2ccc(Cl)cc2)c2ncccc2c1=O | – | 2.9 | 158 nM | 0.537 nM | 39.8 nM | – | – | – | – | –
CCCCN1CCC[C@@H]1Cn1nc(Cc2ccc(Cl)cc2)c2ccccc2c1=O | 437 nM | 3.1 | – | 0.912 nM | – | 0.0398 nM | – | – | – | –
CCCCN1CCC[C@@H]1Cn1nc(Cc2ccc(Cl)cc2)c2cnccc2c1=O | 631 nM | 3.2 | 6.31 nM | 0.398 nM | 7.94 nM | 0.1 nM | 50.1 nM | 10 | 2.7 | 10
CN1CCC[C@@H]1Cn1nc(Cc2ccc(Cl)cc2)c2cccnc2c1=O | – | 1.7 | 631 nM | 0.355 nM | 158 nM | 0.501 nM | – | – | – | –
CCCCN1CCC[C@@H]1Cn1nc(Cc2ccc(Cl)cc2)c2cccnc2c1=O | 631 nM | 2.8 | 100 nM | 0.631 nM | 100 nM | 0.316 nM | – | – | – | –
CN1CCC[C@@H]1Cn1nc(Cc2ccc(Cl)cc2)c2ncccc2c1=O | 316 nM | 2.7 | 200 nM | 0.316 nM | 50.1 nM | 0.316 nM | – | – | – | –
O=c1c2ccccc2c(Cc2ccc(Cl)cc2)nn1C[C@H]1CCCN1CCCCc1ccc(OCCCN2CCCCCC2)cc1 [GSK-1004723] | – | 3.2 | – | – | – | – | – | – | – | –
CN1CCCC(n2nc(Cc3ccc(Cl)cc3)c3ccccc3c2=O)CC1 (centres undefined) [AZELASTINE] | 148 nM | 2.3 | – | – | – | – | – | – | – | –
COCCN1CCC[C@@H]1Cn1nc(Cc2ccc(Cl)cc2)c2cccnc2c1=O | 631 nM | 2.1 | 316 nM | 1 nM | 316 nM | 0.794 nM | – | – | – | –
CN1CCC[C@@H]1Cn1nc(Cc2ccc(Cl)cc2)c2ccncc2c1=O | 398 nM | 2.2 | 20 nM | 0.692 nM | – | 2.51 nM | – | – | – | –
CN1CCC[C@@H]1Cn1nc(Cc2ccc(Cl)cc2)c2ccccc2c1=O | 437 nM | 3 | 31.6 nM | 0.162 nM | 10 nM | 0.1 nM | – | – | – | –
CN1CCC[C@@H]1Cn1nc(Cc2ccc(Cl)cc2)c2nccnc2c1=O | 631 nM | 1.7 | 398 nM | 1.29 nM | 251 nM | 3.98 nM | – | – | – | –
CN1CCC[C@@H]1Cn1nc(Cc2ccc(Cl)cc2)c2cnccc2c1=O | 398 nM | 1.9 | 12.6 nM | 0.347 nM | – | 0.316 nM | – | – | – | –
O=c1c2ccncc2c(Cc2ccc(Cl)cc2)nn1C[C@H]1CCCN1CCCCc1ccc(OCCCN2CCCCCC2)cc1 | 0.562 nM | – | 31.6 nM | 17.4 nM | 39.8 nM | 1 nM | 158 nM | 10 | 2.7 | 10
CCCCN1CCC[C@@H]1Cn1nc(Cc2ccc(Cl)cc2)c2ncccc2c1=O | 631 nM | 3.4 | 50.1 nM | 0.631 nM | 20 nM | – | – | – | – | –
